# Screens: PubChem BioAssay, several laboratories
# NF-kB neuron act = activators of NF-kB expression in neurons, primary screen, cell-based, HTS. human neuronal cells, NF-kB reporter expression; hits give high values. fold change at 12.5 µM. 190,000 compounds, 1.6% hits; in the data active = fold change above about 3.3
# Wee1 stabilizer = Wee1 degradation inhibitors, primary screen, cell-based, HeLa, Wee1K328M-luciferase, luminescence. Wee1-like protein kinase (Homo sapiens), P30291. HeLa Luc-Wee1K328M stability; 100% = proteasome inhibitor MG132 effect. reporter increase, % at 5 µM. 220,000 compounds, 1.2% hits;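 active = activation above the mean of all tested compounds plus 3 SD, set per screening run, cut at about 8.8% in these data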;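 note: cells exposed to compound for 20 h before luminescence read; 0% = DMSO alone and 100% = MG132 at 30 µM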
# Target sequence (P30291 whole entry K328M): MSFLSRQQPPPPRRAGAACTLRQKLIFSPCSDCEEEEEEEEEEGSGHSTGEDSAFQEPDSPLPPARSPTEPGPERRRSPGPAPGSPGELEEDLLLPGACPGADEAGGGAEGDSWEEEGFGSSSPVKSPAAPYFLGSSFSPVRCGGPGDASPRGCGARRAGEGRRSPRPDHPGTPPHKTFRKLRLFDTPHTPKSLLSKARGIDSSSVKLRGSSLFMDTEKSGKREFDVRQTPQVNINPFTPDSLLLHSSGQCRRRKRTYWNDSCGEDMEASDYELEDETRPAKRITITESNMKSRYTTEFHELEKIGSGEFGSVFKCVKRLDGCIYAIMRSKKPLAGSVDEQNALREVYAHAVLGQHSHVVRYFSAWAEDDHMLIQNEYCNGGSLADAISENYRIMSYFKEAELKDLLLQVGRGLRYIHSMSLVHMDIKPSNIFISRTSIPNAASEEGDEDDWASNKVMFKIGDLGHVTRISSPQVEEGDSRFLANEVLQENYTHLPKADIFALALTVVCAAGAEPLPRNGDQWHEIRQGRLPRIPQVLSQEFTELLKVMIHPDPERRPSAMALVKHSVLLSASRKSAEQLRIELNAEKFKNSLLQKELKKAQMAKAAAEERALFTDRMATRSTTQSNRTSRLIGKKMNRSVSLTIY
# APP 5'UTR act = activators of APP 5'UTR luciferase reporter, primary screen, SH-SY5Y cells; SH-SY5Y APP 5'UTR luciferase reporter, luminescence; zero percent = DMSO vehicle wells; activation, % at 2 µM; AID 1276, 2008; 190,000 compounds, 1% hits;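 active = activation above a set limit, based on mean plus 3 SD of controls, cut at about 140% in these data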
# STAT1 act = STAT1 signaling activators, primary screen, cell-based, HTS, luciferase reporter; 200,000 compounds, 2.6% hits; AID 932, 2007; NIH 3T3 STAT1-luciferase reporter, IFN-gamma, luminescence; 100% = IFN-gamma alone, no compound; activation (% of control), % at 5.5 µM;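 active = activation above the screen-wide mean activation plus 3 SD, cut at about 130% in these data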;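 note: raw ratio to IFN-gamma control signal so 100% means no change and 0% no light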
# MDM2 E3 inh = MDM2-luciferase reporter signal enhancers, primary screen, MDM2 E3 ligase inhibitor project, cell-based, luminescence, 1536-well | 210,000 compounds, 0.11% hits | E3 ubiquitin-protein ligase Mdm2 (Homo sapiens), Q00987 | AID 1230, 2008 | cell-based MDM2 ubiquitination luciferase reporter, 2 h; 0 = plate control, 100 = twice control, blank-subtracted | signal enhancement, % at 5 µM;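 active = signal enhancement of 30% or more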;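 note: luminescence tracks abundance of the self-degrading MDM2-luciferase fusion protein; higher signal means inhibition of MDM2 E3 ligase activity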
#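 System: stable MDM2–luciferase fusion reporter cells / Input: 2000 cells seeded into each well / Schedule: 4 h settle plus 2 h compound, 37 °C / Compound: single-point 5 µM / Buffer or medium: cells held in DMEM / Benchmarks: control and blank well means / Evaluation: percent signal gain over controls, blank-subtracted / Measured by: luciferase luminescence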
# p97 inhibitor = inhibitors of human p97 ATPase, primary screen, biochemical; Transitional endoplasmic reticulum ATPase (Homo sapiens), P55072; recombinant p97 ATPase, Kinase-Glo ATP luminescence, 3 h; inhibition, % at 8 µM; 220,000 compounds, 0.42% hits; AID 1481, 2009; in the data active = inhibition above about 15%;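 note: 0% = DMSO vehicle and 100% = wells lacking enzyme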
# Starred values were filed as active, the others as inactive; . = not tested or not shown. Sampled rows, rich in hits. Any-hit rate of the full collection: about 4.6%.
SMILES,NF-kB neuron act,Wee1 stabilizer,APP 5'UTR act,STAT1 act,MDM2 E3 inh,p97 inhibitor
Cc1ccc2nc(-c3cccc(N)c3)oc2c1,3.9*,-1,.,82,-8,-12
CS(=O)(=O)NCCNC(=O)c1cc(OCC(F)(F)F)ccc1OCC(F)(F)F,1.2,-2,-78,96,-13,-5
Cn1c(C(=O)NCc2ccc3c(c2)OCO3)cc2sccc21,1.4,-4,4,104,-11,8
O=C(Nc1nc2ccccc2[nH]1)C1CC1,0.94,8,10,124,-11,-5
C=CCNC(=S)Nc1ccc(N(C)C)cc1,.,5,.,.,-3,4
CC(=O)c1cnc(Nc2cccc(Cl)c2Cl)s1,2,1,69,136*,1,2
N#C/C(=C/c1ccc(N2CCCCC2)o1)C(=O)Nc1ccc2ccccc2c1,1.1,0,18,113,-6,2
CCc1ccc2c(c1)C1(NN=C(c3ccc(C)cc3)S1)C(=O)N2 (stereo not drawn),0.87,-3,46,102,4,7
Cc1[nH][nH]c(=O)c1C(c1ccc(O)c([N+](=O)[O-])c1)c1c(C)[nH][nH]c1=O,1.2,-1,22,118,-19,-7
O=C(NCCN1CCOCC1)c1cc(-c2ccccc2)on1,6.3*,1,29,110,13,7
C/C(=N\Nc1ncc(Cl)cc1Cl)c1ccc(OC(F)F)cc1,4.5*,-1,60,122,-24,5
NC(=O)c1ccc(NC(=O)COC(=O)CCC(=O)c2ccc(Cl)cc2)cc1,1.1,-1,14,103,-2,2
O=C(Nc1nc2ccccc2[nH]1)C12CC3CC(CC(C3)C1)C2,3.1,3,79,132*,-16,0
CCCCOc1ncnc2c1[nH]c1ccc(OC)cc12,4.4*,2,69,137*,-3,-7
Cc1cccc(-c2noc(Cc3ccccc3)n2)c1,2.1,-2,42,135*,-16,-7
O=C1CC(c2ccccc2Cl)c2c(sc3c(=O)[nH]c(CCl)nc23)N1 (stereo not drawn),.,-1,.,.,-13,8
O=c1/c(=C\c2cc([N+](=O)[O-])cc([N+](=O)[O-])c2O)sc2nc3ccccc3n12,1.2,4,-1,97,-9,7
Fc1ccc(-c2nc(-c3cccs3)no2)cc1,.,15*,.,.,-16,-7
O=C(Nc1cc2c(cc1Cl)OCCCO2)c1ccc(F)cc1,2.9,6,62,145*,1,5
O=[n+]1cc(-c2ccccc2)n([O-])c2c1CCC2,1.1,9.7*,23,104,0,1
O=C(Nc1ccc(O)cc1)c1cc2ccccc2c(=O)s1,3,1,56,122,7,10
COc1cc2cc(CN(C(=O)NC3CCCCC3)C3CCCC3)c(=O)[nH]c2cc1OC,1.2,8.8*,4,106,-4,5
Cc1cc(/C=C2/NC(=O)N(c3ccccc3)C2=O)c(C)n1C(C)C,1.3,-3,62,129*,-1,1
O=C(OCCN=C1NS(=O)(=O)c2ccccc21)c1ccco1,2.6,0,-12,97,-10,-3
COc1ccc(NC(=O)c2cc(C(C)C)on2)c(OC)c1,2.6,0,53,138*,-21,-1
O=C(c1ccc2c(c1)OCCCO2)N1CCCCC1,.,4,.,.,-14,1
CC(C)C[C@H](NC(=O)CCCn1nnc2ccccc2c1=O)C(=O)O,.,0,.,.,-6,1
